MT1-MMP act inh = blockers of MT1-MMP proenzyme processing, primary screen, HT1080 RFP-PRO-GFP cells, GFP/RFP fluorescence | Matrix metalloproteinase-14 (Homo sapiens), P50281 | GFP/RFP ratio fluorescence, overnight; percent of plate control window, DMSO zero | GFP/RFP ratio change, % at 20 µM | 0.061% of 360,000 active | AID 651647, 2012;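 active = GFP/RFP ratio change of at least 30% with cell ATP level not reduced by more than half and red fluorescence within 50% of control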
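Assay system: RFP-PRO-GFP reporter HT1080 cells; read-out basis: GFP/RFP fluorescence ratio; benchmarks: DMSO wells and RFP-L50D-GFP cells; doses: 20 µM single dose, 1% DMSO; schedule: overnight cell settling, then overnight compound exposure, 37 °C, 5% CO2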
Rev-erbA mod = modulators of Rev-erb alpha DNA binding, primary screen, biochemical, FITC-DNA, fluorescence polarization, uHTS | Nuclear receptor subfamily 1 group D member 1 (Homo sapiens), P20393 | Rev-erbα–FITC-DNA binding, 90 min | activity, % at 10 µM | 0.79% of 370,000 active | AID 1259318, 2017;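 active = activity above about 14%, limit read from the data; passing the limit was not always enough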;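 also: 0% = DMSO wells with 35 nM protein and 100% = DMSO wells with 750 nM protein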
Target sequence (P20393 whole entry, looked up): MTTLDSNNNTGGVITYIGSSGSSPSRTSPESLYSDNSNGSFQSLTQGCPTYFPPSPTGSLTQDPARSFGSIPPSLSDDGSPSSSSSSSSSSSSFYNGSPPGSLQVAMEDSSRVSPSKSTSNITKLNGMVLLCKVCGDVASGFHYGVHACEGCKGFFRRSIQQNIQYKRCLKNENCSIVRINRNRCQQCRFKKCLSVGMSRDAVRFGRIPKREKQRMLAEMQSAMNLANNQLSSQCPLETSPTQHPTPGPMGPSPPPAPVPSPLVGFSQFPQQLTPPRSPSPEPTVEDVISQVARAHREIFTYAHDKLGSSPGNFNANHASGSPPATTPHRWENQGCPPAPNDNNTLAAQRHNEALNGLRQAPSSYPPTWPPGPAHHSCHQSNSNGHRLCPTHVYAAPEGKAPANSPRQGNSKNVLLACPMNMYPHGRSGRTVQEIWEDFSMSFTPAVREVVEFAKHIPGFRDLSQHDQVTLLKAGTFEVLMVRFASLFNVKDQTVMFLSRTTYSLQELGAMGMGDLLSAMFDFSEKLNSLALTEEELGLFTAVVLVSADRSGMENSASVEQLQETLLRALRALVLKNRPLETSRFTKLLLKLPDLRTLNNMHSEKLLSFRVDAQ
NR2E3 ag-1 = inhibitors of NR2E3-RetCOR corepressor binding, primary screen, NR2E3 agonist project, biochemical, TR-FRET, GST-NR2E3, biotin-RetCOR. 0.12% of 320,000 active. inhibition of corepressor binding, % at 4.78 µM. 1536-well;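 active = percent inhibition above the cutoff of mean plus 3 SD of all tested compounds, set per screening campaign, cut at about 20% in these data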;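 also: 0% = DMSO wells and 100% = biotin wells as full block of FRET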
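Material: NR2E3–RetCOR corepressor complex | Quantity: 1.35 nM GST-tagged NR2E3 final | Schedule: 5 h at 4 °C | Replication: Singlicate compound wells | Reagent: RetCOR corepressor, biotinylated, 7 nM | Controls: Biotin wells as high control, 0.6% DMSO wells as low control | Signal: TR-FRET, Eu(K)-anti-GST donor, streptavidin-D2 acceptor, ex 340, em 617/671 nm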
SKN-1 block = suppressors of acrylamide-induced Pgst-4::GFP reporter in worms, primary screen, SKN-1 inhibitor project, whole organism, uHTS, GFP/RFP fluorescence ratio, strain VP596. inhibition, % at 21.8 µM. C. elegans VP596 Pgst-4::GFP/RFP ratio, 24 h. 0.49% of 360,000 active;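 active = interference check ratio from 0.5 to 1.5 plus GFP to RFP signal ratio inhibition reaching or exceeding a fixed threshold, cut at about 30% in these data, passing the limit was not always enough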
NR2E3 ag-2 = NR2E3 agonists in two-hybrid cells, primary screen, cell-based, luminescence, CHO-S, Gal4-NCOR/VP16-NR2E3. 0.35% of 360,000 active. Photoreceptor-specific nuclear receptor (Homo sapiens), Q9Y5X4. inhibition of corepressor binding, % at 3.98 µM. luciferase;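 active = inhibition above the mean of all tested compounds plus 3 SD, cut at about 70% in these data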;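 also: 0% = DMSO with NR2E3 transfected cells and 100% = cells lacking NR2E3 construct; higher means lower luciferase signal from less NR2E3 corepressor binding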
PG9 Ab binder = binders of HIV-1 gp120 antibody PG9, primary screen, biochemical, TR-FRET. TR-FRET gp120-PG9 antibody binding. inhibition, % at 6.7 µM. 0.43% of 360,000 active. AID 624416, 2012; in the data active = inhibition above about 8.5%
Rev-erbA confirm = modulators of Rev-erb alpha DNA binding, confirmation, biochemical, FITC-DNA, fluorescence polarization, single point; AID 1259319, 2017; shares compounds with Rev-erbA mod; 90 min; 61% of 3,000 active; activation, % at 25 µM;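 active = activation at or above a set limit, or at least 3 SD above the negative control mean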;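 also: 0% = 35 nM protein with DMSO and 100% = 750 nM protein high control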
RORg DNA counter = modulation of RORgamma DNA binding, dose response, counter-screen for Rev-erb alpha modulator project, biochemical, fluorescence polarization, FITC-DNA | IC50, µM | shares compounds with Rev-erbA mod | purified RORgamma protein-FITC-DNA binding | 8% of 910 active | AID 1259320, 2017;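 active = Compounds whose fitted half-maximal concentration for disrupting protein-DNA binding is below 10 micromolar; the record names Rev-erb in its text, so the target is in doubt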
* = called active by the depositor; i = inactive; · = no result shown. A selection: hits, their analogues and other compounds. The true share with any hit is near 1.9%.

SMILES	MT1-MMP act inh	Rev-erbA mod	NR2E3 ag-1	SKN-1 block	NR2E3 ag-2	PG9 Ab binder	Rev-erbA confirm	RORg DNA counter
CC(C)CNC(=O)OCc1cn(Cc2cccc(F)c2F)nn1	·	4	·	·	·	·	·	·
C=CCc1c(C)c(C#N)c2nc3ccccc3n2c1N1CCCCC1	-4	43*	0	-2	-9	-3	6	·
COc1ccc(OC)c(-c2cc(C(=O)Nc3cc(C)on3)no2)c1	-4	21*	-4	10	8	3	16	·
COc1ccc(CN2CCC(CNC(=O)NC3CCC(C)CC3)CC2)cc1 (stereo unspecified)	·	-4	·	·	·	·	·	·
CCOC(=O)CSc1nc2ccsc2c(=O)n1C1CCN(C(=O)OCC)CC1	4	-6	-1	-4	-3	·	·	·
O=C(c1cc(-c2ccccc2Cl)nc2ccc(Br)cc12)N1CCN(c2ccccn2)CC1	-9	19*	6	-2	-29	4	9	·
CCOc1cc(/C=C2/C(=N)N3C=CSC3=NC2=O)ccc1OCCCOc1ccccc1C	-2	18*	3	9	-24	-1	5	·
CN(C)c1ccc(/C=c2\sc3n(c2=O)CCCN=3)cc1	-18	27*	-4	2	-119	-18	17	·
